ChEMBL document CHEMBL3352456, “Design, synthesis and biological activity of a novel Rutin analogue with improved lipid soluble properties” (Bioorg Med Chem, 2015)
pIC50: −log10 of the molar value. Activity calls are given as the source filed them. The calls are words filed in the database; no cut-off is given here.

Assays:
[1] = Octanol-water partition coefficient, log P of the compound at 5 mg/20 ml after 30 mins by spectrophotometric analysis; assay type: physicochemical
In short: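 Octanol and water (pH 6), 20 mL each, stirred 30 min at 25 °C, then centrifuged 10 min at 4,000 rpm. Compound concentration in each phase measured spectrophotometrically at 360 nm. LogP = log of the octanol/water concentration ratio.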

Epidermophyton floccosum [2] = test: Antifungal activity against Epidermophyton floccosum (Hartz) Langeron and Milochevitch CBS 358.93 assessed as growth inhibition at 20 ug/ml measured on day 7 by sabouraud dextrose agar diffusion method relative to control; assay type: functional
In short: (§1)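 Dermatophyte strains kept on Sabouraud dextrose agar slants. Mycelium disks (10 mm) from a stationary-phase culture grown at 26 ± 1 °C on cellophane over SDA to log phase, then moved onto SDA containing compound added from DMSO stock at 45 °C (final DMSO 0.1%; DMSO-only controls). Colony diameter measured daily for 7 days. % inhibition = (dex − dex')/dex × 100. Three replicates per concentration; mean of three independent experiments.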

Trichophyton rubrum [3] = test: Antifungal activity against Trichophyton rubrum (Castellani) Sabouraud IHME 4321 assessed as growth inhibition at 20 ug/ml measured on day 7 by sabouraud dextrose agar diffusion method relative to control; assay type: functional; conditions: (Castellani) Sabouraud IHME 4321, 168 h, read-out: GI; in short: as §1
Trichophyton tonsurans [4] = test: Antifungal activity against Trichophyton tonsurans Malmsten CBS 483.76 assessed as growth inhibition at 20 ug/ml measured on day 7 by sabouraud dextrose agar diffusion method relative to control; assay type: functional; conditions: Malmsten CBS 483.76, 168 h, read-out: GI; in short: as §1
Trichophyton violaceum [5] = test: Antifungal activity against Trichophyton violaceum Malmsten CBS 459.61 assessed as growth inhibition at 20 ug/ml measured on day 7 by sabouraud dextrose agar diffusion method relative to control; assay type: functional; conditions: Malmsten CBS 459.61, 168 h, read-out: GI; in short: as §1
[6] = tested on: Trichophyton mentagrophytes; test: Antifungal activity against Trichophyton mentagrophytes (Robin) Blanchard CBS 160.66 assessed as growth inhibition at 20 ug/ml measured on day 7 by sabouraud dextrose agar diffusion method relative to control; assay type: functional; conditions: (Robin) Blanchard CBS 160.66, 168 h, read-out: GI; in short: as §1
Nannizzia gypsea [7] = test: Antifungal activity against Microsporum gypseum (Bodin) Guiart and Grigorakis IHME 3999 assessed as growth inhibition at 20 ug/ml measured on day 7 by sabouraud dextrose agar diffusion method relative to control; assay type: functional; conditions: (Bodin) Guiart and Grigorakis IHME 3999, 168 h, read-out: GI; in short: as §1
Paraphyton cookei [8] = test: Antifungal activity against Nannizzia cajetani Ajello CBS 495.70 assessed as growth inhibition at 20 ug/ml measured on day 7 by sabouraud dextrose agar diffusion method relative to control; assay type: functional; conditions: Ajello CBS 495.70, 168 h, read-out: GI; in short: as §1
[9] = Antifungal activity against Microsporum canis Bodin CBS 4727 assessed as growth inhibition at 20 ug/ml measured on day 7 by sabouraud dextrose agar diffusion method relative to control; assay type: functional; in short: as §1
Nannizzia gypsea [10] = test: Antifungal activity against Nannizzia gypsea (Bodin) Guiart et Grigoraki CBS 286.63 assessed as growth inhibition at 20 ug/ml measured on day 7 by sabouraud dextrose agar diffusion method relative to control; assay type: functional; conditions: (Bodin) Guiart et Grigoraki CBS 286.63, 168 h, read-out: GI; in short: as §1
Epidermophyton floccosum [11] = test: Antifungal activity against Epidermophyton floccosum (Hartz) Langeron and Milochevitch CBS 358.93 assessed as growth inhibition at 100 ug/ml measured on day 7 by sabouraud dextrose agar diffusion method relative to control; assay type: functional; in short: as §1
Trichophyton rubrum [12] = test: Antifungal activity against Trichophyton rubrum (Castellani) Sabouraud IHME 4321 assessed as growth inhibition at 100 ug/ml measured on day 7 by sabouraud dextrose agar diffusion method relative to control; assay type: functional; conditions: (Castellani) Sabouraud IHME 4321, 168 h, read-out: GI; in short: as §1
Trichophyton tonsurans [13] = test: Antifungal activity against Trichophyton tonsurans Malmsten CBS 483.76 assessed as growth inhibition at 100 ug/ml measured on day 7 by sabouraud dextrose agar diffusion method relative to control; assay type: functional; conditions: Malmsten CBS 483.76, 168 h, read-out: GI; in short: as §1
Trichophyton violaceum [14] = test: Antifungal activity against Trichophyton violaceum Malmsten CBS 459.61 assessed as growth inhibition at 100 ug/ml measured on day 7 by sabouraud dextrose agar diffusion method relative to control; assay type: functional; conditions: Malmsten CBS 459.61, 168 h, read-out: GI; in short: as §1
[15] = tested on: Trichophyton mentagrophytes; test: Antifungal activity against Trichophyton mentagrophytes (Robin) Blanchard CBS 160.66 assessed as growth inhibition at 100 ug/ml measured on day 7 by sabouraud dextrose agar diffusion method relative to control; assay type: functional; conditions: (Robin) Blanchard CBS 160.66, 168 h, read-out: GI; in short: as §1
Nannizzia gypsea [16] = test: Antifungal activity against Microsporum gypseum (Bodin) Guiart and Grigorakis IHME 3999 assessed as growth inhibition at 100 ug/ml measured on day 7 by sabouraud dextrose agar diffusion method relative to control; assay type: functional; conditions: (Bodin) Guiart and Grigorakis IHME 3999, 168 h, read-out: GI; in short: as §1
Paraphyton cookei [17] = test: Antifungal activity against Nannizzia cajetani Ajello CBS 495.70 assessed as growth inhibition at 100 ug/ml measured on day 7 by sabouraud dextrose agar diffusion method relative to control; assay type: functional; conditions: Ajello CBS 495.70, 168 h, read-out: GI; in short: as §1
[18] = Antifungal activity against Microsporum canis Bodin CBS 4727 assessed as growth inhibition at 100 ug/ml measured on day 7 by sabouraud dextrose agar diffusion method relative to control; assay type: functional; in short: as §1
Nannizzia gypsea [19] = test: Antifungal activity against Nannizzia gypsea (Bodin) Guiart et Grigoraki CBS 286.63 assessed as growth inhibition at 100 ug/ml measured on day 7 by sabouraud dextrose agar diffusion method relative to control; assay type: functional; conditions: (Bodin) Guiart et Grigoraki CBS 286.63, 168 h, read-out: GI; in short: as §1
[20] = target: Nuclear factor NF-kappa-B complex (Homo sapiens) (UniProt Q00653+P19838+Q04206); test: Inhibition of NF-kappaB (unknown origin)/32P-labeled oligonucleotide interaction at 0.1 to 10 mM after 20 mins by electrophoretic mobility shift assay; assay type: protein-complex assay
In short: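 Probe was a double-stranded 32P-labelled oligonucleotide (0.25 ng) in buffer of 10% glycerol, 0.05% NP-40, 10 mM Tris-HCl pH 7.5, 50 mM NaCl, 0.5 mM DTT and 10 mM MgCl2. Compound and probe were bound for 20 min at room temperature, then recombinant NF-kappaB p50 was added for a further 20 min. Samples were run on 6% polyacrylamide in 0.25× TBE at 200 V.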

K562 [21] = test: Induction of apoptosis in human K562 cells assessed as live cells at 5 uM after 3 days by Annexin-V staining-based assay (reference value: 87.33%); assay type: functional
K562 [22] = test: Induction of apoptosis in human K562 cells assessed as live cells at 10 uM after 3 days by Annexin-V staining-based assay (reference value: 87.33%); assay type: functional
K562 [23] = test: Induction of apoptosis in human K562 cells assessed as early apoptotic cells at 5 uM after 3 days by Annexin-V staining-based assay (reference value: 5.41%); assay type: functional
K562 [24] = test: Induction of apoptosis in human K562 cells assessed as early apoptotic cells at 10 uM after 3 days by Annexin-V staining-based assay (reference value: 5.41%); assay type: functional
K562 [25] = test: Induction of apoptosis in human K562 cells assessed as late apoptotic cells at 5 uM after 3 days by Annexin-V staining-based assay (reference value: 5.96%); assay type: functional
K562 [26] = test: Induction of apoptosis in human K562 cells assessed as late apoptotic cells at 10 uM after 3 days by Annexin-V staining-based assay (reference value: 5.96%); assay type: functional
K562 [27] = test: Induction of apoptosis in human K562 cells assessed as dead cells at 5 uM after 3 days by Annexin-V staining-based assay (reference value: 1.29%); assay type: functional
K562 [28] = test: Induction of apoptosis in human K562 cells assessed as dead cells at 10 uM after 3 days by Annexin-V staining-based assay (reference value: 1.29%); assay type: functional
K562 [29] = test: Induction of apoptosis in human K562 cells assessed as apoptotic cells at 5 uM after 3 days by Annexin-V staining-based assay (reference value: 11.37%); assay type: functional
K562 [30] = test: Induction of apoptosis in human K562 cells assessed as apoptotic cells at 10 uM after 3 days by Annexin-V staining-based assay (reference value: 11.37%); assay type: functional
[31] = Antioxidant activity assessed as superoxide anion radical scavenging by photochemiluminescence method relative to trolox; assay type: physicochemical
In short: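 Superoxide was generated photochemically from luminol under UV light (351 nm). Lag time (water-soluble, ACW) or integrated light emission over 180 s (lipid-soluble, ACL) was compared with a Trolox standard curve. Samples were centrifuged 5 min at 16000 g and diluted 1:40 in water (ACW) or methanol (ACL). Triplicate determinations.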

[32] = Antioxidant activity assessed as inhibition of AAPH-induced peroxyl radical generation by oxygen radical absorbance capacity assay relative to trolox; assay type: physicochemical
In short: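 Run at 37 °C and pH 7.4 with fluorescein (85 nM) as the probe and AAPH as the peroxyl radical source. Compounds were dissolved fresh in PBS. Fluorescence read at ex 485/em 538 nm every 5 min for up to 30 min after AAPH addition. Net area under the decay curve (blank minus sample) was calibrated against Trolox at 10–50 μM and given as Trolox equivalents.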

[33] = Antioxidant activity assessed as superoxide anion radical scavenging by photochemiluminescence method relative to trolox using formulation containing O/W; assay type: physicochemical
K562 [34] = test: Antiproliferative activity against human K562 cells assessed as cell number after 3 days by Coulter counter; conditions: K562, 72 h

Sequence of Nuclear factor NF-kappa-B complex (Homo sapiens) (P19838 whole entry, looked up): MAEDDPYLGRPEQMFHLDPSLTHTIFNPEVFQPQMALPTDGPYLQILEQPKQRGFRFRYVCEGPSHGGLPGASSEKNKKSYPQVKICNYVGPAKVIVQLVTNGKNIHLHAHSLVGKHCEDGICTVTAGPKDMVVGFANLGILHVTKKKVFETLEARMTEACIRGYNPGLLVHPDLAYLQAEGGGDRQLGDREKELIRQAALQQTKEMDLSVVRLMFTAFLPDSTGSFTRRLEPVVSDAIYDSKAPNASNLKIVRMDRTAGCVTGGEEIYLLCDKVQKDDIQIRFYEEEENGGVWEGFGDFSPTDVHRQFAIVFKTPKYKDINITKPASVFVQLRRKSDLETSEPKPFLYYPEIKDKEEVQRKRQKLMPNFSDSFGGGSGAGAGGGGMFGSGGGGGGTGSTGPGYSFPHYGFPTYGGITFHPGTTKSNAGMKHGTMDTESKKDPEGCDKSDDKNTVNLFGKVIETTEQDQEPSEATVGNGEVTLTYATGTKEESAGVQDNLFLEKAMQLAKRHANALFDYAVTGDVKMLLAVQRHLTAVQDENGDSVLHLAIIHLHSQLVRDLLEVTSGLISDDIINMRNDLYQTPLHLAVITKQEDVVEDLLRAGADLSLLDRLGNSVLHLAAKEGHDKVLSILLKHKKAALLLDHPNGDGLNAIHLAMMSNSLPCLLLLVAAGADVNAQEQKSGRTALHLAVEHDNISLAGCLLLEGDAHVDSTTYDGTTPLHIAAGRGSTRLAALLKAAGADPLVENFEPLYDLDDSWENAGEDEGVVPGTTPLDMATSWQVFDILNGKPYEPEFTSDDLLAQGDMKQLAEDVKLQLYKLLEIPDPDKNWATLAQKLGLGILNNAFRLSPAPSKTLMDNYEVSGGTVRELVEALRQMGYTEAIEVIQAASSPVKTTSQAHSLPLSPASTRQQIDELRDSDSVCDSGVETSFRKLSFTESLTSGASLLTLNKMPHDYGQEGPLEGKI
Sequence of Nuclear factor NF-kappa-B complex (Homo sapiens) (Q00653 whole entry, looked up): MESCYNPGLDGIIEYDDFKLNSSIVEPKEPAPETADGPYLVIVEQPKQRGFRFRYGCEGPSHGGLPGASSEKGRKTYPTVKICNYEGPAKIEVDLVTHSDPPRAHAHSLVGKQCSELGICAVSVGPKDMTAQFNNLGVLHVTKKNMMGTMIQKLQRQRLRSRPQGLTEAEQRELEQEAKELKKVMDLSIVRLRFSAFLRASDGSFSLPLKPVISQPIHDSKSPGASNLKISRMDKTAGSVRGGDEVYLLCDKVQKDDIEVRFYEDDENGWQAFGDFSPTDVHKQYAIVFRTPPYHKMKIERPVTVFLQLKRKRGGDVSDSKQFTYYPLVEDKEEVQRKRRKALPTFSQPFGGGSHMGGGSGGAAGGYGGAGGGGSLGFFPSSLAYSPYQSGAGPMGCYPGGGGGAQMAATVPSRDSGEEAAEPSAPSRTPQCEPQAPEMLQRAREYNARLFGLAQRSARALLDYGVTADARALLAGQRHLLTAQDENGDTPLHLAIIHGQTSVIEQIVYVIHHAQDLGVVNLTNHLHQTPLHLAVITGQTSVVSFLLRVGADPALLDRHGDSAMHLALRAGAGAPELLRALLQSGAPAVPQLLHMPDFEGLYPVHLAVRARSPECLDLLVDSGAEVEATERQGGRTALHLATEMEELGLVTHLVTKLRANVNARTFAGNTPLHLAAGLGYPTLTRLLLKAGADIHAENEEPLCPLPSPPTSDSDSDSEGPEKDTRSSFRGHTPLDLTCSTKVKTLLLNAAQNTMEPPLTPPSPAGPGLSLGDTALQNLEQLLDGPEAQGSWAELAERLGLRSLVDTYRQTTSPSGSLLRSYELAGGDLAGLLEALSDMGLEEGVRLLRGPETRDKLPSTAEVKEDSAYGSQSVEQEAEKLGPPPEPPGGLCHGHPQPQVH
Sequence of Nuclear factor NF-kappa-B complex (Homo sapiens) (Q04206 whole entry, looked up): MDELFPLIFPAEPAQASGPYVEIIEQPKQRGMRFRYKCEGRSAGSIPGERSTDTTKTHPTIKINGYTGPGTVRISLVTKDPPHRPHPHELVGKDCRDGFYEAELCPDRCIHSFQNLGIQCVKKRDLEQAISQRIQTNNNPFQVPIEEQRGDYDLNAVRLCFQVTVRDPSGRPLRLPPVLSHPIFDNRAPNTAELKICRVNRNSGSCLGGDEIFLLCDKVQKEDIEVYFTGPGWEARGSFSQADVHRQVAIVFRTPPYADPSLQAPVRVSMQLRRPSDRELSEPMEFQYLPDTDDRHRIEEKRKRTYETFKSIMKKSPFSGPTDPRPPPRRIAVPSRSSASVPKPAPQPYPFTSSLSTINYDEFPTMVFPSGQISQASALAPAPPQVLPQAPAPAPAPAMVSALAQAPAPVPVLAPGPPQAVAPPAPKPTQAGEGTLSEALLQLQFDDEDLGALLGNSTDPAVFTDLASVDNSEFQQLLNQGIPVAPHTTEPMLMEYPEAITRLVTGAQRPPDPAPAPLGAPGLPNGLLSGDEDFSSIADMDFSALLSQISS

With CCC(=O)O[C@@H]1[C@@H](OC(=O)CC)[C@H](C)O[C@@H](OC[C@H]2O[C@@H](Oc3c(-c4ccc(O)c(O)c4)oc4cc(O)cc(O)c4c3=O)[C@H](OC(=O)CC)[C@@H](OC(=O)CC)[C@@H]2OC(=O)CC)[C@@H]1OC(=O)CC the logP at 0.5 h [1] was 1.09, the “growth inhibition (GI)” value (Epidermophyton floccosum [2]) was “inactive” and the inhibition of growth at 20 µg/mL (Trichophyton rubrum [3]) was 3.5%. It also gave an inhibition of growth at 20 µg/mL (Trichophyton tonsurans [4]) of 5.4%, an inhibition of growth at 20 µg/mL (Trichophyton violaceum [5]) of 10.7% and an inhibition of growth at 20 µg/mL [6] of 0%. For the same molecule, the inhibition of growth at 20 µg/mL (Nannizzia gypsea [7]) was 5.4%, the inhibition of growth at 20 µg/mL (Paraphyton cookei [8]) was 0.6% and the “growth inhibition (GI)” value [9] was “inactive”. For the same molecule, the inhibition of growth at 20 µg/mL (Nannizzia gypsea [10]) was 1.9%, the “growth inhibition (GI)” value (Epidermophyton floccosum [11]) was “inactive” and the inhibition of growth at 100 µg/mL (Trichophyton rubrum [12]) was 4.3%. It also gave an inhibition of growth at 100 µg/mL (Trichophyton tonsurans [13]) of 17.8%, an inhibition of growth at 100 µg/mL (Trichophyton violaceum [14]) of 15.8% and an inhibition of growth at 100 µg/mL [15] of 5.7%. For the same molecule, the inhibition of growth at 100 µg/mL (Nannizzia gypsea [16]) was 9.9%, the inhibition of growth at 100 µg/mL (Paraphyton cookei [17]) was 3.5% and the growth inhibition (GI) [18] was 0%. For the same molecule, the inhibition of growth at 100 µg/mL (Nannizzia gypsea [19]) was 7.9%, the inhibition [20] was “Active” and the Activity (K562 [21]) was 79.75%. The Activity (K562 [22]) was 71.2%, the Activity (K562 [23]) was 12.35% and the Activity (K562 [24]) was 11.64%. For the same molecule, the Activity (K562 [25]) was 5.35%, the Activity (K562 [26]) was 15.82% and the Activity (K562 [27]) was 2.55%. It also gave an Activity (K562 [28]) of 1.34%, an Activity (K562 [29]) of 17.7% and an Activity (K562 [30]) of 27.46%. The Activity [31] was 1232.67 µmol/g, the Activity [32] was 728.61 µmol/g and the Activity [33] was 3.81 µmol/g. The pIC50 (K562 [34]) was 5.14.
